# Molecular target: Sodium-dependent dopamine transporter (Rattus norvegicus, UniProt P23977)
# Assay: Agonist activity at rat DAT expressed in CHO cells
# Assay type: functional, cell-based
# Method in brief: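 CHO cell lines constructed to stably express DAT were used to measure DAT agonistic activity, reported as EC50.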
# Chain of Sodium-dependent dopamine transporter (P23977 whole entry): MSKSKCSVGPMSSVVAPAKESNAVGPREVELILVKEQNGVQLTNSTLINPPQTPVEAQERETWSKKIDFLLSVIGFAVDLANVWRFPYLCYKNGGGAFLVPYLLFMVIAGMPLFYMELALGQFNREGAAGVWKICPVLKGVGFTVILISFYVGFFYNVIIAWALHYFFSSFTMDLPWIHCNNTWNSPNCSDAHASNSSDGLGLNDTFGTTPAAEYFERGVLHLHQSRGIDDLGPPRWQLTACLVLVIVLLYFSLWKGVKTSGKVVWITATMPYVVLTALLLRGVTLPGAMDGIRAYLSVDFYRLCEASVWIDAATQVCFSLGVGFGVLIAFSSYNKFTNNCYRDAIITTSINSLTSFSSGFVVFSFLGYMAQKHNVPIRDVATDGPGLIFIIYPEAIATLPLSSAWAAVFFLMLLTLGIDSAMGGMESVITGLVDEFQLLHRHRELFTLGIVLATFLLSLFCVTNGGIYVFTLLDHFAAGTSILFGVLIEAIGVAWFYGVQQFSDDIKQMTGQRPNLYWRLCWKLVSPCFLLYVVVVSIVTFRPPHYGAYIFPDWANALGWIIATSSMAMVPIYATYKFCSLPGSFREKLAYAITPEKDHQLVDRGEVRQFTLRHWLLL
row,EC50 [µM],Structure (SMILES)
1,1.7,CCC(=O)Oc1cc(O)c2c(=O)cc(-c3ccc(O)c(O)c3)oc2c1
2,33,CCCCCCCCCCOc1cc(O)cc2oc(-c3ccc(O)c(O)c3)cc(=O)c12
3,1.82,CCCC(=O)Oc1cc(O)cc2oc(-c3ccc(O)c(O)c3)cc(=O)c12
4,0.869,CCCCC(=O)Oc1cc(O)cc2oc(-c3ccc(O)c(O)c3)cc(=O)c12
5,11.2,O=C(Oc1cc(O)cc2oc(-c3ccc(O)c(O)c3)cc(=O)c12)c1ccccc1
6,31,CCC(=O)Oc1cc(O)cc2oc(-c3ccc(O)c(O)c3)cc(=O)c12
7,5.37,CC(=O)Oc1cc(O)cc2oc(-c3ccc(O)c(O)c3)cc(=O)c12
8,2.71,CC(C)CCC(=O)Oc1cc(O)cc2oc(-c3ccc(O)c(O)c3)cc(=O)c12
9,3.43,CC(C)CCOc1cc(O)cc2oc(-c3ccc(O)c(O)c3)cc(=O)c12
10,16.5,CCCCCCCCOc1cc(O)cc2oc(-c3ccc(O)c(O)c3)cc(=O)c12
11,4.35,COc1cc(O)cc2oc(-c3ccc(O)c(O)c3)cc(=O)c12
12,3.07,CCCOc1cc(O)cc2oc(-c3ccc(O)c(O)c3)cc(=O)c12
13,0.046,CC(C)C(=O)Oc1cc(O)cc2oc(-c3ccc(O)c(O)c3)cc(=O)c12
14,2.21,CCOc1cc(O)cc2oc(-c3ccc(O)c(O)c3)cc(=O)c12
15,6.92,Cc1ccc(C(=O)Oc2cc(O)cc3oc(-c4ccc(O)c(O)c4)cc(=O)c23)cc1
16,5.43,CC(C)Oc1cc(O)cc2oc(-c3ccc(O)c(O)c3)cc(=O)c12
17,2.4,CCCCOc1cc(O)cc2oc(-c3ccc(O)c(O)c3)cc(=O)c12
18,12.9,CCOc1cc(-c2cc(=O)c3c(O)cc(O)cc3o2)ccc1O
19,1.69,CCCC(=O)Oc1cc(O)c2c(=O)cc(-c3ccc(O)c(O)c3)oc2c1
20,2.59,O=c1cc(-c2ccc(O)c(O)c2)oc2cc(O)cc(OCCCCc3ccccc3)c12
21,8.56,CCCCCCCC(=O)Oc1cc(O)cc2oc(-c3ccc(O)c(O)c3)cc(=O)c12
22,1.38,CC(C)C(=O)Oc1cc(O)c2c(=O)cc(-c3ccc(O)c(O)c3)oc2c1
23,3.42,COc1cc(OC)c2c(=O)cc(-c3ccc(O)c(O)c3)oc2c1
24,4.8,CC(C)COc1cc(O)cc2oc(-c3ccc(O)c(O)c3)cc(=O)c12
25,4.58,CCCCCCOc1cc(O)cc2oc(-c3ccc(O)c(O)c3)cc(=O)c12

row,Structure (SMILES),EC50 [µM]
1,O=c1cc(-c2ccc(O)c(O)c2)oc2cc(O)cc(O)c12 [LUTEOLIN],1.45
